Activity calls are given as the source filed them. No cut-off for these calls is given here.
What was measured:
[1] = Oral bioavailability in BALB/c mouse at 10 mg/kg measured up to 24 hrs by LC-MS/MS analysis; type: ADME, organism-based; details: in vivo
Procedure, shortened: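 Overnight-fasted mice, randomized, n=3 per group, each given a single dose by lateral tail vein (iv) or oral gavage. Blood (50 μl per point, under isoflurane) was taken from the retro-orbital plexus. Sampling was at 2 min–24 h after iv and 5 min–24 h after oral dosing. Plasma was separated at 1500 x g for 15 min at 4 °C, stored at -80 °C, and analysed by LCMS.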

[2] = Cmax in BALB/c mouse at 10 mg/kg, po measured up to 24 hrs by LC-MS/MS analysis; type: ADME, organism-based; set-up: route oral, dose 10 mg/kg, time <=24; details: in vivo
Procedure, shortened: (§1)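 Overnight-fasted mice, n=3 per group, single dose by lateral tail vein (iv) or oral gavage (po). Retro-orbital blood under isoflurane at 2 min–24 h (iv) or 5 min–24 h (po). Plasma spun at 1500 x g, 15 min, 4 °C, stored -80 °C, then analysed by LCMS.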

[3] = system: Stimulator of interferon genes protein (Homo sapiens), Q86WV6 [G230A,R293Q]; assay: Activation of human STING AQ mutant expressed in HEK293T cells assessed as phosphorylation at (Ser366) at 10 uM incubated for 2 hrs and measured by Western blot analysis; type: cell-based; details: filed as activator
Sequence of Stimulator of interferon genes protein (Homo sapiens), Q86WV6 [G230A,R293Q] (Q86WV6 whole entry G230A/R293Q): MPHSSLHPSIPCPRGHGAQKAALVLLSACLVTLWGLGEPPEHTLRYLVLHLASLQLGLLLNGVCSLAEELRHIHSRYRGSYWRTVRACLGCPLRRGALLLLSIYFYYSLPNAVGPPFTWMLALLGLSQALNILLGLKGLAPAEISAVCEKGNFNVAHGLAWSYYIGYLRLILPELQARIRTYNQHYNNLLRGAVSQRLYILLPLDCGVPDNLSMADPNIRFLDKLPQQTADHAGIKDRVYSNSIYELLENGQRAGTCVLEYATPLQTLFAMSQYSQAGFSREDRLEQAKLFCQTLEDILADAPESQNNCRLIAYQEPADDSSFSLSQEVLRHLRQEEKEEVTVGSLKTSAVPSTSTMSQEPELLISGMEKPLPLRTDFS
Procedure, shortened: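 HEK293T clones stably carrying each human STING variant, picked by blasticidin selection and limiting dilution. 5 x 10^5 cells were exposed to compound at 10μM for 2 h, lysed in RIPA with phosphatase and protease inhibitors, and 10 μg protein run on 10% SDS-PAGE. Immunoblots probed for pSTING (Ser366), pIRF3 (Ser396), total STING, IRF3 and actin, detected by ECL.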

[4] = Cmax in BALB/c mouse at 5 mg/kg, iv measured up to 24 hrs by LC-MS/MS analysis; type: ADME, organism-based; set-up: route intravenous, dose 5 mg/kg, time <=24; details: in vivo; procedure, shortened: as §1
[5] = system: Stimulator of interferon genes protein (Homo sapiens), Q86WV6 [UNDEFINED MUTATION]; assay: Activation of human STING R232 in A 172 cells assessed as phosphorylation of IRF-3 at (Ser396) at 10 uM incubated for 2 hrs and measured by Western blot analysis; type: cell-based; details: filed as activator
Sequence of Stimulator of interferon genes protein (Homo sapiens), Q86WV6 [UNDEFINED MUTATION] (Q86WV6 whole entry, looked up, change not shown): as the sequence (Q86WV6 whole entry G230A/R293Q) above, with A230G, Q293R counted along it
Procedure, shortened: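 Tumor cell lines or human primary cells carrying endogenous STING variants; STING KO cells as control. 10µM for 2 h, then lysed in RIPA with phosphatase and protease inhibitors. 10 μg protein on 10% SDS-PAGE, blotted for pSTING (Ser366), pIRF3 (Ser396), STING, IRF3 and actin, ECL detection.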

[6] = biological target: Stimulator of interferon genes protein (Homo sapiens, UniProt Q86WV6); assay: Activation of human STING in human PBMC cells assessed as induction of IFNbeta expression at 10 uM incubated upto 24 hrs and measured by qt-PCR analysis; type: cell-based; details: filed as activator, time hrs <=24
Sequence of Stimulator of interferon genes protein (Q86WV6 whole entry): as the sequence (Q86WV6 whole entry G230A/R293Q) above, with A230G, Q293R counted along it
Procedure, shortened: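 2 x 10^5 freshly isolated human PBMC from healthy donors, separated on Histopaque, given a single compound concentration. Harvested early (6 hr) or late (20h). Cytokine mRNA read by qRT-PCR as relative normalized expression (fold) against vehicle-treated cells.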

**Q.** Which bioavailability [1] does the source give for `CC1(C)C(=O)N(Cc2c(F)cccc2Cl)c2cc(C(=O)NCc3c(F)cc(F)cc3F)ccc21` here?
**A.** 86%

**Q.** What about the Cmax [2] of the same compound?
**A.** 1720 ng/mL

**Q.** And the Activity [3]?
**A.** Active

**Q.** What about the Cmax [4] of the same compound?
**A.** 1870 ng/mL

**Q.** What about the Activity [5] of the same compound?
**A.** Active

**Q.** And the Activity [6]?
**A.** Active

Source: ChEMBL document CHEMBL4732051, “The discovery of potent small molecule activators of human STING” (Eur J Med Chem, 2021)
